Reference: paper PMC12064631 (Clinical Pharmacokinetics, 2025)
Values joined by “and” are separate entries in the source; they are usually repeats but may differ in a detail not shown here. Equal values may be shown once. Read-outs that look alike come from different tables or passages of the source. Values belong to the molecule of their own block, whether it stands above or below them.

Tests used:
DPP-4 [1] = target: T1, DPP-4 (Homo sapiens, UniProt P27487); assay: PK-PD relationship between DPP-4 inhibition and DBPR108 exposure; type: in vivo, human (Chinese patients with type 2 diabetes)
T1 sequence (P27487 39-766): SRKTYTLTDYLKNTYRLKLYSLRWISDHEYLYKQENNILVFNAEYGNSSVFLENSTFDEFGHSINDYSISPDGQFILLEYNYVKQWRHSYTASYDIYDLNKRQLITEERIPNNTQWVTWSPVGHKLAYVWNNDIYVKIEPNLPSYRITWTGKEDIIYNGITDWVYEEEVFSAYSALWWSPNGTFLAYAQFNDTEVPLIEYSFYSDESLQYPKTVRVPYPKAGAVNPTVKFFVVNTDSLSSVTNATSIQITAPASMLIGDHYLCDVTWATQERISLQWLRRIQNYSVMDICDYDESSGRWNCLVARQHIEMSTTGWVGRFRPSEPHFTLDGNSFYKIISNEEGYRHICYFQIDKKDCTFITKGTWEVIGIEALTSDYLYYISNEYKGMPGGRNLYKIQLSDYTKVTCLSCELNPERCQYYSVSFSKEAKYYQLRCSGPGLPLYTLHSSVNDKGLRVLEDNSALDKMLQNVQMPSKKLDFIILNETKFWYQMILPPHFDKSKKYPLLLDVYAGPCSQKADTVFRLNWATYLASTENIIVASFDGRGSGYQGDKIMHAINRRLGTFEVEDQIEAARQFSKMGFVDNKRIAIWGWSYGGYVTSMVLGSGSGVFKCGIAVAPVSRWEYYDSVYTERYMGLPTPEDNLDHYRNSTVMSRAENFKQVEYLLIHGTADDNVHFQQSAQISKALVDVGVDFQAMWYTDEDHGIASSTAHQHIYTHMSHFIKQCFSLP
Outline: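 Each patient's plasma drug level (LC-MS/MS) was paired with plasma DPP-4 % inhibition, after one dose and after repeated once-daily oral dosing at 50–200 mg. Linear correlation with exposure was assessed, and inhibition versus concentration was fitted with an Emax model giving Emax and EC50. Only patients with evaluable PK and PD data were included.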

DPP‐8 = details: cited from earlier work
DPP-4 [2] = target: T1, DPP-4; assay: Inhibition of plasma DPP-4 activity after single and multiple doses of DBPR108; type: in vivo, human (Chinese patients with type 2 diabetes)
Outline: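 Chinese adults with type 2 diabetes (HbA1c 7.0–9.5%, BMI 19–35 kg/m2), 10 per group. Oral tablets of 50, 100 or 200 mg were given fasting, once daily on days 1 and 3–9. Plasma was spun at 1300 ± 50 g, 2–8 °C, 10 min and stored ≤ –60 °C. DPP-4 activity was read on a microplate reader (LLOQ 21.23 μU/mL), with % inhibition taken from baseline.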

[3] = test system: fibroblast activation protein; details: cited from earlier work
DPP‐2 = details: cited from earlier work
[4] = type: in vivo, human (Chinese patients with type 2 diabetes); details: for AUC(0-inf) / AUC(0-t) / AUC / Tmax / Vd/F / half-life / k el / Cmax: human, plasma; for AUC(0-inf) / AUC(0-t) / AUC / Tmax / Vd/F / half-life / k el: oral; for AUC(0-inf): AUCinf; for AUC(0-inf) / AUC(0-t) / AUC / Vd/F / half-life / k el / %AUC_ex,ss / CLss/F / Cmin,ss / %AUC_ex / CL/F: mean (SD); for AUC(0-t): AUClast; for AUC: AUCtau; for Tmax: median (range); for Vd/F: Vz/F; for k el: λz; for Cmax: po
Outline: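 Fasting oral tablets of 50, 100 or 200 mg were given once daily on days 1 and 3–9 (eight doses). Plasma was spun at 1700 ± 50 g, 4 °C, 10 min, acidified with 50% acetic acid (1:100) and stored ≤ –60 °C. Analysis was by validated LC-MS/MS (1.00–2000 ng/mL; LLOQ 1.00 ng/mL). Individual parameters and accumulation ratio came from noncompartmental analysis using actual sampling times.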

DPP‐9 = details: cited from earlier work
Safety assessment = type: in vivo, human (Chinese patients with type 2 diabetes)
Outline: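 Treatment-emergent adverse events were recorded as a secondary outcome in all patients dosed at least once. Dosing was oral tablets of 50, 100 or 200 mg, fasting, once daily on days 1 and 3–9. Patients were grouped by the dose actually received.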

diet-induced obese mice = details: DBPR108 in combination with metformin; cited from earlier work
[5] = single dose of 100 mg, healthy subjects, cited from earlier work
DPP‐4 = details: cited from earlier work
active GLP-1 = assay: Plasma active GLP-1 level after single and multiple doses of DBPR108; type: in vivo, human (Chinese patients with type 2 diabetes); details: for Emax,GLP-1 (active GLP-1): mean (SD)
Outline: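 Patients with type 2 diabetes, 10 per group, received oral tablets of 50, 100 or 200 mg fasting, once daily on days 1 and 3–9. Plasma was spun at 1300 ± 50 g, 2–8 °C, 10 min and stored ≤ –60 °C. Active GLP-1 was measured by MSD V-PLEX kit (LLOQ 0.182 pM). Emax and time to Emax were taken per group, and correlation with exposure was checked.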

[6] = test system: DPP-4 activity in the plasma; details: plasma of humans, rodents, dogs, and monkeys, range over species; cited from earlier work
[7] = large clinical trials, rare; cited from earlier work
DPP-4 [8] = details: 168 h post single dose of 25 mg, healthy Japanese subjects; cited from earlier work
[9] = single dose and multiple doses, 50 mg to 200 mg, linear regression
[10] = multiple doses, range over 50-200 mg groups
[11] = 50 mg, multiple doses 50 mg once daily
[12] = 100 mg, multiple doses 100 mg once daily
[13] = 200 mg, multiple doses 200 mg once daily
[14] = multiple doses 50 mg once daily
[15] = multiple doses 100 mg once daily
[16] = multiple doses 200 mg once daily

EC50 (DPP-4 [1]; EC50 (Emax model), after a single administration, DPP-4 inhibition versus plasma concentration): 323 nM | Emax,DPP-4 (Emax model) (DPP-4 [1]; after multiple doses, DPP-4 inhibition versus plasma concentration): 106.19% | Emax (DPP-4 [1]; read-out: Emax,DPP-4 (Emax model), after a single administration, DPP-4 inhibition versus plasma concentration): 120% | Emax (DPP-4 [1]; read-out: Emax,DPP-4 (Emax model), after multiple doses, DPP-4 inhibition versus plasma concentration): 106% | Correlation between DPP-4 inhibition and DBPR108 exposure (DPP-4 [1]; [9]): linear correlation was observed | maximum inhibitory efficacy of DPP-4 (DPP-4 [2]; [10]): 62.1 to 89.4% | time to Emax,DPP-4 (DPP-4 [2]; [10]): 3 to 4 h | median time to Emax of DPP-4 (DPP-4 [2]; single dose 50 mg): 2 h | median time to Emax of DPP-4 (DPP-4 [2]; single dose 100 mg): 4 h | median time to Emax of DPP-4 (DPP-4 [2]; single dose 200 mg): 6 h | Dose proportionality of exposure (power model) ([4]; 50 mg to 200 mg, single dose and multiple doses): increased dose proportionally | Steady state achieved on ([4]; dosing on days 1 and 3-9): 7 days | AUC(0-inf) ([4]; 50 mg, single dose 50 mg): 792 ng·h/mL | AUC(0-t) ([4]; 50 mg, single dose 50 mg): 780 ng·h/mL | AUC ([4]; 50 mg, single dose 50 mg): 770 ng·h/mL | Tmax ([4]; 50 mg, single dose 50 mg): 1.5 h | Vd/F [4, 11]: 806 L | Vd/F ([4]; 50 mg, single dose 50 mg): 479 L | half-life ([4]; 50 mg, t½, single dose 50 mg): 5 h | half-life ([4]; 50 mg, t½,ss, multiple doses 50 mg once daily): 8 h | k el [4, 11]: 3.56e-05 s⁻¹ | k el ([4]; 50 mg, single dose 50 mg): 5e-05 s⁻¹ | AUC(0-inf) ([4]; 100 mg, single dose 100 mg): 1530 ng·h/mL | AUC(0-t) ([4]; 100 mg, single dose 100 mg): 1500 ng·h/mL | AUC ([4]; 100 mg, single dose 100 mg): 1450 ng·h/mL | Tmax ([4]; 100 mg, single dose 100 mg): 4.5 h | Vd/F [4, 12]: 896 L | Vd/F ([4]; 100 mg, single dose 100 mg): 1010 L | half-life ([4]; 100 mg, t½, single dose 100 mg): 9.6 h | half-life ([4]; 100 mg, t½,ss, multiple doses 100 mg once daily): 7.4 h | k el [4, 12]: 4.03e-05 s⁻¹ | k el ([4]; 100 mg, single dose 100 mg): 3.61e-05 s⁻¹ | AUC(0-inf) ([4]; 200 mg, single dose 200 mg): 3400 ng·h/mL | AUC(0-t) ([4]; 200 mg, single dose 200 mg): 3280 ng·h/mL | AUC ([4]; 200 mg, single dose 200 mg): 3120 ng·h/mL | Tmax ([4]; 200 mg, single dose 200 mg): 4.5 h | Vd/F [4, 13]: 894 L | Vd/F ([4]; 200 mg, single dose 200 mg): 1070 L | half-life ([4]; 200 mg, t½, single dose 200 mg): 12.3 h | half-life ([4]; 200 mg, t½,ss, multiple doses 200 mg once daily): 10.2 h | k el [4, 13]: 2.69e-05 s⁻¹ | k el ([4]; 200 mg, single dose 200 mg): 2.78e-05 s⁻¹ | Cmax ([4]; 50 mg): 151 ng/mL | Cmax ([4]; 100 mg): 239 ng/mL | Cmax ([4]; 200 mg): 474 ng/mL | %AUC_ex,ss [4, 14]: 4.48 (4.09) % | CLss/F [4, 14]: 76.0 (23.3) L/h | Cmin,ss [4, 14]: 3.2 (1.6) ng/mL | %AUC_ex,ss [4, 15]: 2.33 (3.04) % | CLss/F [4, 15]: 76.4 (22.3) L/h | Cmin,ss [4, 15]: 5.6 (2.9) ng/mL | %AUC_ex,ss [4, 16]: 3.17 (3.44) % | CLss/F [4, 16]: 64.6 (16.7) L/h | Cmin,ss [4, 16]: 18.3 (16.8) ng/mL | Accumulation ratio (Rac) ([4]; multiple doses, range over the 50-, 100-, 200-mg groups): 0.85 to 1.3 and 0.85–1.3 | Steady state reached after ([4]; once-daily dosing, 50-200 mg): four | %AUC_ex ([4]; single dose 50 mg): 1.5 (0.9) % | CL/F ([4]; single dose 50 mg): 66.6 (16.5) L/h | %AUC_ex ([4]; single dose 100 mg): 2.3 (1.4) % | CL/F ([4]; single dose 100 mg): 72.9 (26.2) L/h | %AUC_ex ([4]; single dose 200 mg): 3.2 (3.2) % | CL/F ([4]; single dose 200 mg): 63.3 (17.0) L/h
SMILES: CC(C)(CC(=O)N1CCCC1)NCC(=O)N1C[C@@H](F)C[C@H]1C#N [DBPR108, (2S,4S)-1-[2-(1,1-dimethyl-3-oxo-3-pyrrolidin-1-yl-propylamino)acetyl]-4-fluoro-pyrrolidine-2-carbonitrile]
IC50 (DPP‐8): > 50 nM | IC50 [3]: > 50 nM | IC50 (DPP‐2): > 50 nM | IC50 (DPP‐9): > 50 nM | Tolerability (Safety assessment; 50-200 mg once daily, eight doses): well tolerated | Cardiovascular adverse events (Safety assessment; all 30 patients): no cardiovascular adverse events were observed | Severe TEAEs, serious TEAEs, TEAEs leading to treatment interruption or discontinuation (Safety assessment; all 30 patients): No severe TEAEs, serious TEAEs, or TEAEs leading to treatment interruption or discontinuation occurred | TEAE white blood cell count increase, n [%] (Safety assessment; all 30 patients): 1 [3.3%] | Patients with treatment-emergent adverse events (TEAEs) (Safety assessment; all 30 patients, 50-200 mg): 20% | Glucose tolerability (diet-induced obese mice): improved glucose tolerability | Cmax ([5]; mean (SD)): 218.8 (101.8) ng/mL | t½ ([5]; mean (SD)): 8.2 (8.6) h | Tmax ([5]; median (range)): 4.48 (range 1–6) h | IC50 (DPP‐4): 15 nM | Active GLP-1 levels after administration (active GLP-1; after DBPR108 administration, 50-200 mg): increased | Emax,GLP-1 (active GLP-1) (active GLP-1; [14]): 5.7 (2.2) pM | Emax,GLP-1 (active GLP-1) (active GLP-1; [15]): 6.6 (2.3) pM | Emax,GLP-1 (active GLP-1) (active GLP-1; [16]): 5.8 (3.2) pM | median time to Emax,GLP-1 (active GLP-1; [10]): 6 to 7 h | median time to Emax,GLP-1 (active GLP-1; single dose 50 mg): 8 h | Emax,GLP-1 (active GLP-1) (active GLP-1; single dose 50 mg): 4.5 (1.6) pM | median time to Emax,GLP-1 (active GLP-1; single dose 100 mg): 12 h | Emax,GLP-1 (active GLP-1) (active GLP-1; single dose 100 mg): 4.8 (1.4) pM | median time to Emax,GLP-1 (active GLP-1; single dose 200 mg): 12 h | Emax,GLP-1 (active GLP-1) (active GLP-1; single dose 200 mg): 5.5 (2.1) pM | Correlation between changes in plasma active GLP-1 and DBPR108 exposure (active GLP-1; [9]): no linear correlation was noted | IC50 [6]: 4.1 to 20.4 nM

SMILES: Cn1c(=O)cc(N2CCC[C@@H](N)C2)n(Cc2ccccc2C#N)c1=O [alogliptin]
Risk of pancreatitis [7]: increased risks of pancreatitis were observed

SMILES: CS(=O)(=O)n1cc2c(n1)CN([C@H]1CO[C@H](c3cc(F)ccc3F)[C@@H](N)C1)C2 [omarigliptin]
Emax,DPP-4 (DPP-4 [8]): 86.0%

SMILES: N[C@@H](CC(=O)N1CCn2c(nnc2C(F)(F)F)C1)Cc1cc(F)c(F)cc1F [sitagliptin]
Risk of pancreatitis [7]: increased risks of pancreatitis were observed
